What was measured:
[1] = Inhibition of Proteus vulgaris CCM 1956 urease by berthelot colorimetric assay
In short: (§1)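 Urease partially purified from the cells of each strain, which were grown aerobically at 37 °C in yeast extract/urea/1 mM NiCl2 medium at pH 9.0. Purification used anion exchange followed by phenyl-Sepharose. Enzyme incubated at 30 °C in 3 mM phosphate pH 7.0 with increasing inhibitor concentrations and urea 10–100 mM. Activity read by modified Berthelot colorimetry. IC50 and Ki were derived by equation fitting.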

[2] = Inhibition of Bacillus pasteurii CCM 2056 urease by berthelot colorimetric assay; design: species or system Sporosarcina pasteurii; in short: as §1
[3] = Inhibition of Klebsiella aerogenes urease

| SMILES | IC50 [1] | Ki [1] | IC50 [2] | Ki [2] | Ki [3] |
| --- | --- | --- | --- | --- | --- |
| O=C(NCP(O)(=S)CO)OCc1ccccc1 (stereo not drawn) | 976 µM | 143 µM | 1420 µM | 428 µM |  |
| NCP(=O)(O)CO [AMINOMETHYL(HYDROXYMETHYL)PHOSPHINIC ACID] | 47.7 µM | 27.5 µM | 423 µM | 95 µM |  |
| CNCP(=O)(O)CO [HYDROXYMETHYL((METHYLAMINO)METHYL)PHOSPHINIC ACID] | 0.96 µM | 0.36 µM | 1.59 µM | 0.43 µM |  |
| CNCP(C)(=O)O [METHYL((METHYLAMINO)METHYL)PHOSPHINIC ACID] |  | 27 µM |  |  |  |
| O=C(CNC(=O)OCc1ccccc1)NCP(=O)(O)CO | 3.6 µM | 1.96 µM | 5 µM | 1.35 µM |  |
| CC(=O)NO [ACETOHYDROXAMIC ACID] |  |  |  |  | 2.6 µM |
| CN(C)CC(=O)NCP(=O)(O)CO | 0.86 µM | 0.43 µM | 2.15 µM | 1.15 µM |  |
| O=C(NCP(=O)(O)CO)c1ccccc1 [BENZOYLAMINOMETHYL(HYDROXYMETHYL)PHOSPHINIC ACID] | 28 µM | 9.2 µM | 69 µM | 31.9 µM |  |
| CNCC(=O)NCP(=O)(O)CO | 20.6 µM | 16.2 µM | 25.4 µM | 10.6 µM |  |
| CP(=O)(O)CNC(=O)CN |  | 30 µM |  |  |  |
| CN(C)CP(=O)(O)CO [(DIMETHYLAMINO)METHYL(HYDROXYMETHYL)PHOSPHINIC ACID] | 17.2 µM | 3.1 µM | 67.6 µM | 5 µM |  |
| O=C(NCP(=O)(O)CO)OCc1ccccc1 | 377 µM | 41.9 µM | 889 µM | 376 µM |  |
| NCC(=O)NCP(=O)(O)CO | 14.9 µM | 7.3 µM | 85 µM | 30.5 µM |  |
